Experimental findings from ChEMBL document CHEMBL1137418, “Neurosteroid analogues. 11. Alternative ring system scaffolds: gamma-aminobutyric acid receptor modulation and anesthetic actions of benz[f]indenes” (J Med Chem, 2006) are described below.

The source made the active and inactive calls. The calls are words filed in the database; no cut-off is given here.

In assay [1] the target is GABA-A receptor; anion channel. In words: Displacement of [35S]TBPS from GABA-A receptor in rat brain membrane. In kind it is cell membranes. The method, boiled down: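 Rat brain membranes were used to measure noncompetitive displacement of [35S]-TBPS from the picrotoxin site of GABAA receptors. Hill slopes were also derived. Results come from duplicate experiments run in triplicate, with error as SEM.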

The target in assay [2] is T1, GABA-A receptor; alpha-1/beta-2/gamma-2 (Rattus norvegicus) (UniProt P18508+P62813+P63138). In words: Activity at rat GABA-Aalpha1 receptor plus beta-2-gamma-2L expressed in Xenopus laevis oocyte assessed as ratio of GABA-mediated current in presence to absence of compound at 10 uM. In kind it is functional.
Assay [3] addresses T1, GABA-A receptor; alpha-1/beta-2/gamma-2 (Rattus norvegicus). In words: Activity at rat GABA-Aalpha1 receptor plus beta2gamma2L expressed in Xenopus laevis oocyte assessed as ratio of GABA-mediated current in presence to absence of compound at 1 uM. It is filed as functional.
For assay [4] the target is unchanged. In words: Activity at rat GABA-Aalpha1 receptor plus beta-2-gamma-2L expressed in Xenopus laevis oocyte assessed as ratio of GABA-mediated current in presence to absence of compound at 0.1 uM. It is filed as functional.
Assay [5] is filed under the species Xenopus laevis. The assay can be described thus: Loss of swimming reflex in Xenopus laevis tadpole. It is filed as functional. An outline of the steps:
(§1)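 Xenopus tadpoles were scored for loss of righting response and, separately, loss of swimming response. N = 10 animals were tested at each of five or more concentrations, and error is given as SEM.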

The target of assay [6] is T1, GABA-A receptor; alpha-1/beta-2/gamma-2 (Rattus norvegicus). In words: Activity at rat GABA-Aalpha1 receptor plus beta-2-gamma-2L expressed in Xenopus laevis oocyte assessed as ratio of current evoked by compound alone in absence of GABA to current evoked by 2 uM GABA at 10 uM.
Assay [7] is filed under the species Xenopus laevis. In words: Loss of righting reflex in Xenopus laevis tadpole. In kind it is functional. The method, boiled down: as §1
The species named for assay [8] is Xenopus laevis. In words: Loss of swimming reflex in Xenopus laevis tadpole at 10 uM. In kind it is functional, organism-based.
The species named for assay [9] is Xenopus laevis. In words: Loss of righting reflex in Xenopus laevis tadpole at 10 uM. In kind it is functional, organism-based.

As to `C[C@]12C[C@H]3CC[C@@H](CCO)CC3C[C@@H]1CCC2=O` (single isomer, unassigned; 1c), the IC50 – broadly, the midpoint of a concentration-inhibition curve – in [1] was over 30 µM.
Turning to `CC(=O)[C@H]1CC[C@H]2[C@@H]3CC[C@H]4C[C@H](O)CC[C@]4(C)[C@H]3CC[C@]12C` [BREXANOLONE], the Ratio in [2] turned out to be 9.65; in assay [3] it was 3.89; in [4] it was 1.26; in [6] it was 0.37. Besides, the figures for the ED50 in assay [5] and in assay [7] were 5.5 µM and 0.42 µM, respectively.
With `CC(=O)[C@H]1CC[C@H]2[C@@H]3CC[C@H](CCO)C[C@H]3CC[C@]12C`, the Ratio turned out to be 9.35 in assay [2], 3.79 in assay [3], 1.27 in assay [4] and 0.13 in assay [6]. Further, the IC50 in assay [1] stood at 0.13 µM. Besides, the ED50 came out at 2.84 µM in assay [5] and 1.04 µM in assay [7].
Consider `C[C@]12CC[C@@H](O)C[C@@H]1CC[C@@H]1[C@@H]2CC[C@]2(C)[C@@H](C#N)CC[C@@H]12`, for which the Ratio is 8.28 in assay [2], 5.65 in assay [3], 1.44 in assay [4] and 0.66 in assay [6]. In assay [1], the IC50 amounted to 0.05 µM. Moreover, the ED50 worked out at 0.71 µM in [5] and 0.07 µM in assay [7].
Consider `C[C@]12C[C@H]3CC[C@H](CCO)CC3C[C@@H]1CCC2=O` (single isomer, unassigned; 1a) [listing 1 of 2 here], for which the concentration for half-maximal inhibition (IC50) in assay [1] amounted to 5.01 µM. In assay [7], this compound gave an ED50 of 4.01 µM.
Turning to `C[C@]12C[C@H]3CC[C@H](CCO)CC3C[C@@H]1CC[C@@H]2C#N` (single isomer, unassigned; 2a) [listing 1 of 2 here], the Ratio in assay [2] was determined as 3.9; in [3] it was 1.29; in assay [4], 1.02; in assay [6] it was 0.
With `C[C@]12CC[C@@H]3C[C@H](CCO)CC[C@H]3[C@@H]1CCC2=O`, the Ratio amounted to 1.05 in assay [2], 1.03 in [3], 0.99 in assay [4] and 0.03 in [6]. Further, in assay [1], the IC50 turned out to be 4.17 µM. Also, the result in [8] was inactive. The ED50 in assay [7] is 16.4 µM.
On to `C[C@]12CC[C@@H]3C[C@H](CCO)CC[C@H]3[C@@H]1CC[C@@H]2C#N`, for which the Ratio came out at 12.2 in assay [2], 2.33 in [3], 1.29 in assay [4] and 0.54 in [6]. Besides, the IC50 in assay [1] was 0.58 µM. The ED50 in assay [5] turned out to be 5.5 µM; in [7] it was 0.79 µM.
Turning to `CC(=O)[C@H]1CC[C@H]2[C@@H]3CC[C@@H](CCO)C[C@H]3CC[C@]12C`, the Ratio is 3.63 in [2], 0.96 in assay [3], 0.91 in [4] and 0.14 in [6]. The IC50 in [1] came to 1.17 µM. For the same compound, the ED50 in assay [5] came to 3.15 µM; in assay [7] it was 1.09 µM.
Take `C[C@]12C[C@H]3CC[C@@H](CCO)CC3C[C@@H]1CC[C@@H]2C#N` (single isomer, unassigned; 2c) [listing 1 of 2 here]: in [1], the IC50 is 1.98 µM. In assay [7], this compound displayed an ED50 of 3 µM.
Regarding `C[C@]12C[C@H]3CC[C@H](CCO)CC3C[C@@H]1CCC2=O` (single isomer, unassigned; 1a) [listing 2 of 2 here], the Ratio in assay [2] was 2.42; in assay [3], 1; in [4], 1; in assay [6] it was -0.02. Besides, the outcome in [8] was inactive.
For the compound `C[C@]12C[C@H]3CC[C@@H](CCO)CC3C[C@@H]1CC[C@@H]2C#N` (single isomer, unassigned; 2b) [listing 1 of 2 here], the half-maximal inhibitory concentration (IC50) in [1] amounted to 0.52 µM. Besides, the ED50 in assay [5] was determined as 5.48 µM; in assay [7], 2.88 µM.
Consider `C[C@]12CC[C@@H](O)C[C@H]1CC[C@@H]1[C@@H]2CC[C@]2(C)C(=O)CC[C@@H]12` [ETIOCHOLANOLONE], for which the Ratio in assay [2] was 1.39; in [3], 0.87; in assay [4], 0.89; in assay [6] it was 0. Further, in assay [1], the IC50 came to 4.14 µM. The result in [8] was inactive. Moreover, the ED50 in [7] was over 10 µM.
As for `C[C@]12C[C@H]3CC[C@H](CCO)CC3C[C@@H]1CC[C@@H]2C#N` (single isomer, unassigned; 2a) [listing 2 of 2 here], in assay [1], the IC50 amounted to 1.22 µM. Also, the ED50 in assay [5] was found to be 17.3 µM; in assay [7] it was 4.78 µM.
Regarding `CC(=O)[C@H]1CC[C@H]2CC3C[C@H](CCO)CC[C@@H]3C[C@@]21C` (single isomer, unassigned), the outcome in assay [8] was inactive. The same compound displayed an ED50 in [7] of over 10 µM.
Take `C[C@]12CC[C@@H](O)C[C@H]1CC[C@@H]1[C@@H]2CC[C@]2(C)[C@@H](C#N)CC[C@@H]12`: the Ratio was 20.6 in assay [2], 10.4 in assay [3], 2.02 in assay [4] and 0.09 in [6]. The IC50 in assay [1] came to 0.072 µM. Moreover, the ED50 in assay [5] came to 0.36 µM; in assay [7] it was 0.08 µM.
As for `C[C@]12C[C@H]3CC[C@@H](CCO)CC3C[C@@H]1CCC2=O` (single isomer, unassigned; 1b) [listing 1 of 2 here], the Ratio in assay [2] was 3.54; in [3] it was 1.08; in [4], 0.9; in assay [6] it was -0.02. The result in assay [9] and in assay [8] was inactive.
In the case of `C[C@]12CC[C@@H]3C[C@@H](CCO)CC[C@H]3[C@@H]1CCC2=O`, the Ratio in assay [2] is 2.11; in assay [3] it was 1.22; in [4], 0.95; in assay [6] it was -0.16. In addition, the IC50 in assay [1] came out at 5.42 µM. The result in assay [8] was inactive. The same compound came in with an ED50 in [7] of 8.1 µM.
With `C[C@]12C[C@H]3CC[C@@H](CCO)CC3C[C@@H]1CC[C@@H]2C#N` (single isomer, unassigned; 2b) [listing 2 of 2 here], the Ratio in assay [2] was found to be 7.21; in [3] it was 2.11; in assay [4] it was 1.02; in assay [6] it was 0.01.
As to `C[C@]12C[C@H]3CC[C@@H](CCO)CC3C[C@@H]1CC[C@@H]2C#N` (single isomer, unassigned; 2c) [listing 2 of 2 here], the Ratio in assay [2] is 3.23; in assay [3], 1.14; in assay [4] it was 1.01; in [6], -0.01. Besides, the outcome in assay [8] was inactive.
With `CC(=O)[C@H]1CC[C@H]2[C@@H]3CC[C@@H]4C[C@H](O)CC[C@]4(C)[C@H]3CC[C@]12C` [ELTANOLONE], the Ratio was determined as 9.77 in assay [2], 2.82 in [3], 1.2 in assay [4] and 0.06 in [6]. The ED50 in [5] stood at 0.3 µM; in assay [7] it was 0.06 µM.
Consider `C[C@]12C[C@H]3CC[C@H](CCO)CC3C[C@@H]1CCC2=O` (single isomer, unassigned; 1d) [listing 1 of 2 here], for which the Ratio in assay [2] is 1.21; in assay [3], 1.04; in [4], 1.02; in assay [6], -0.05. In addition, the outcome in assay [8] was inactive.
`C[C@]12C[C@H]3CC[C@@H](CCO)CC3C[C@@H]1CCC2=O` (single isomer, unassigned; 1b) [listing 2 of 2 here] showed an IC50 in assay [1] of 3.92 µM.
For `C[C@]12CC[C@@H]3C[C@@H](CCO)CC[C@H]3[C@@H]1CC[C@@H]2C#N`, the Ratio in [2] came to 7.42; in assay [3], 3.65; in [4] it was 1.45; in [6], 0.01. Also, the IC50 in assay [1] was 0.13 µM. The ED50 in assay [5] was 1.73 µM; in assay [7] it was 0.14 µM.
As to `C[C@]12CC[C@@H](O)C[C@@H]1CC[C@@H]1[C@@H]2CC[C@]2(C)C(=O)CC[C@@H]12` [ANDROSTERONE], the Ratio in [2] was found to be 5.44; in assay [3], 1.41; in assay [4] it was 0.97; in assay [6] it was 0.02. Further, the IC50 in assay [1] is 0.41 µM. The result in assay [8] was inactive. Also, the ED50 in assay [7] came out at 3.38 µM.
As for `C[C@]12C[C@H]3CC[C@H](CCO)CC3C[C@@H]1CC[C@@H]2C#N` (single isomer, unassigned; 2d) [listing 1 of 2 here], the Ratio in assay [2] came out at 2.17; in assay [3] it was 1.03; in assay [4], 0.98; in assay [6], 0.01.
In assay [1], `CC(=O)[C@H]1CC[C@H]2CC3C[C@@H](CCO)CC[C@@H]3C[C@@]21C` (single isomer, unassigned) showed an IC50 of 2.05 µM. Also, the ED50 was 17.3 µM in assay [5] and 6.63 µM in [7].
`C[C@]12C[C@H]3CC[C@H](CCO)CC3C[C@@H]1CCC2=O` (single isomer, unassigned; 1d) [listing 2 of 2 here] had an IC50 in assay [1] of over 10 µM. The compound further returned an ED50 in assay [7] of 10 µM.
For `C[C@]12C[C@H]3CC[C@H](CCO)CC3C[C@@H]1CC[C@@H]2C#N` (single isomer, unassigned; 2d) [listing 2 of 2 here], the IC50 in assay [1] amounted to 1.9 µM. The ED50 in [5] came out at 17.3 µM; in [7], 5.12 µM.
